Measured values published in ChEMBL document CHEMBL3580565, “Synthesis and Biological Evaluation of Cyclopentaquinoline Derivatives as Nonsteroidal Glucocorticoid Receptor Antagonists” (J Med Chem, 2015).

Tests used:
Glucocorticoid receptor = target: T1, Glucocorticoid receptor (Homo sapiens, UniProt P04150); assay: Antagonist activity at human glucocorticoid receptor transfected in CHOK1 cells assessed as inhibition of dexamethasone-induced receptor transcriptional activity after 6 hrs by luciferase reporter gene assay; assay type: cell-based, CHO-K1
T1 sequence (P04150 whole entry): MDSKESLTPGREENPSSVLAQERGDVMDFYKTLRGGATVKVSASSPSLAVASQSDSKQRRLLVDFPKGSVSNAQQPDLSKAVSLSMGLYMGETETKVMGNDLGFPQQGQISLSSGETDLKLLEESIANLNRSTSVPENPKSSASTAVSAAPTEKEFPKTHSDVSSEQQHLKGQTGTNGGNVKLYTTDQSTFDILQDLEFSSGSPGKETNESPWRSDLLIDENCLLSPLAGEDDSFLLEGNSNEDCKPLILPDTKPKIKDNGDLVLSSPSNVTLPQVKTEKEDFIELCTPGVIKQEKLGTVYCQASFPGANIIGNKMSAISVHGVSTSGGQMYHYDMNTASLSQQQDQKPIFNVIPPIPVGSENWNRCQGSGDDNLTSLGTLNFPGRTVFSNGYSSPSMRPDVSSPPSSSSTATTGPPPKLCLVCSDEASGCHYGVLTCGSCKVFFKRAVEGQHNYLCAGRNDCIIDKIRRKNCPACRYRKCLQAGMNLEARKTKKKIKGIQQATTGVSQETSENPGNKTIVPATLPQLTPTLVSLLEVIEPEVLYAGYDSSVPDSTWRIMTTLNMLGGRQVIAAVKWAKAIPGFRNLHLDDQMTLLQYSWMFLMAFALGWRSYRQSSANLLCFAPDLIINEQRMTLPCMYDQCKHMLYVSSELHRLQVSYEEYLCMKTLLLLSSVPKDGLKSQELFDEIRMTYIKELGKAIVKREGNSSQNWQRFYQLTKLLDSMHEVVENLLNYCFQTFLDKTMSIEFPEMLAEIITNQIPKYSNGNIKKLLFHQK

Estrogen receptor = Estrogen receptor (Homo sapiens, UniProt P03372); assay: Displacement of fluormone ES2 from human recombinant estrogen receptor-alpha expressed in insect Sf9 cells after 120 mins by fluorescence polarization assay
Chain of Estrogen receptor (P03372 whole entry, looked up): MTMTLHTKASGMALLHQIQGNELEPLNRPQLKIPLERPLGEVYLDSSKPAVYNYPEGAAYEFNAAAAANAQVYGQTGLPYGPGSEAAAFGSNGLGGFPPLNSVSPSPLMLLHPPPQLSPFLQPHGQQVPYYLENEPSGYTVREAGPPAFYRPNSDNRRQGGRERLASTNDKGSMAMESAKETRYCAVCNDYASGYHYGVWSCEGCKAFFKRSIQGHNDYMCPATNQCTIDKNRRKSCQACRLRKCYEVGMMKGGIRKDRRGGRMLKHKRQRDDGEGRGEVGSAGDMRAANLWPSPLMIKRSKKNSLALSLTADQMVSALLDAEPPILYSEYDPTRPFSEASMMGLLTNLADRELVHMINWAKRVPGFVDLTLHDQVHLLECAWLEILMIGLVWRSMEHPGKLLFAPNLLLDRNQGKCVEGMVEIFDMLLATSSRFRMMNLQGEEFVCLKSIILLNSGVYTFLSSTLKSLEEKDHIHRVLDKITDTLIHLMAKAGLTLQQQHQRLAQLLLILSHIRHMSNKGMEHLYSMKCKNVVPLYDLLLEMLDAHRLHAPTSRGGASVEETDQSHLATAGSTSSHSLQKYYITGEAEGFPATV
Outline: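 Assay run at Cerep. Fluorescence polarization with Fluormone ES2 tracer, using recombinant human ERα expressed in Sf9 cells and ERβ expressed in Hi5 cells.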

Androgen receptor = target: T2, Androgen receptor (Homo sapiens, UniProt P10275); assay: Displacement of [3H]methyltrienolone from cytosolic fraction of androgen receptor in human […] cells after 24 hrs by scintillation counting analysis; assay type: cell-based
T2 sequence (P10275 whole entry): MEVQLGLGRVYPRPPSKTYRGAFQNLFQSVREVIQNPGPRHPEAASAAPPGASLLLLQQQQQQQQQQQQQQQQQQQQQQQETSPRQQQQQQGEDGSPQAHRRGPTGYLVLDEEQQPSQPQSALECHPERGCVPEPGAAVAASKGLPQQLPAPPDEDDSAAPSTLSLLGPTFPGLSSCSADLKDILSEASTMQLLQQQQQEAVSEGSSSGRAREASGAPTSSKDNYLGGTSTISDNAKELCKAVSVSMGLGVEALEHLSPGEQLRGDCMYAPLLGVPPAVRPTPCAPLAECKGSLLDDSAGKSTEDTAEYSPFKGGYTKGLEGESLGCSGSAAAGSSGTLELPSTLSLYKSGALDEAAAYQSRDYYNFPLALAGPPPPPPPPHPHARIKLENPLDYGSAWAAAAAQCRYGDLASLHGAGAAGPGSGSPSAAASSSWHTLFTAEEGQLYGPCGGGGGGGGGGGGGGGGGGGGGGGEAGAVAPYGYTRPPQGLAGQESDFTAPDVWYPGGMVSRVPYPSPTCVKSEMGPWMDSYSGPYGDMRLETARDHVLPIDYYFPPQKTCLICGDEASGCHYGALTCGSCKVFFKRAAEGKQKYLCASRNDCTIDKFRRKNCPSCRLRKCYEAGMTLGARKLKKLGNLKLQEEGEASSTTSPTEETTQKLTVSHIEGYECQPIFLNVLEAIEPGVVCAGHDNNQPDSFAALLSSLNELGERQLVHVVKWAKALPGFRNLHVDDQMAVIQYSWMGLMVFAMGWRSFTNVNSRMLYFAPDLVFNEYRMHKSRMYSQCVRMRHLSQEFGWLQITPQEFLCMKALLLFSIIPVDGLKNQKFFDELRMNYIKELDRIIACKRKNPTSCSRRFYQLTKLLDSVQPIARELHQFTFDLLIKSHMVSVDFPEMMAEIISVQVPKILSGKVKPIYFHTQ
Outline: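 Assay run at Cerep. Binding of [³H]methyltrienolone to cytosolic androgen receptor from LNCaP cells.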

[1] = AUC (0 to t) in Sprague-Dawley rat at 1 mg/kg, iv by LC/MS/MS analysis; assay type: ADME, organism-based; conditions: in vivo
Outline: (§1)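 Single intravenous dose to male Sprague–Dawley rats (n = 4). Jugular vein blood drawn at 0.05, 0.25, 0.5, 1, 2, 4, 8 and 24 h, heparin anticoagulant, plasma separated by centrifugation. Plasma drug level measured by LC/MS/MS.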

[2] = Half life in Sprague-Dawley rat at 1 mg/kg, iv by LC/MS/MS analysis; assay type: ADME, organism-based; conditions: in vivo; outline: as §1
[3] = AUC (0 to infinity) in Sprague-Dawley rat at 1 mg/kg, iv by LC/MS/MS analysis; assay type: ADME, organism-based; parameters: dose 1 mg/kg, route intravenous, time infinity; conditions: in vivo; outline: as §1
[4] = AUC (0 to infinity) in Sprague-Dawley rat at 10 mg/kg, po by LC/MS/MS analysis; assay type: ADME, organism-based; parameters: dose 10 mg/kg, time infinity, route oral; conditions: in vivo
Outline: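 Male Sprague–Dawley rats dosed orally (n = 4). Jugular vein blood sampled at 0.25, 0.5, 1, 2, 4, 6 and 24 h into heparin, plasma obtained by centrifugation. Concentrations determined by LC/MS/MS.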

[5] = Volume of distribution at steady state in Sprague-Dawley rat at 1 mg/kg, iv by LC/MS/MS analysis; assay type: ADME, organism-based; conditions: in vivo, read-out: Vdss; outline: as §1
Plasma = assay: Unbound plasma concentration in Sprague-Dawley rat at 30 mg/kg, po measured at 1 hr by LC/MS/MS analysis; assay type: ADME, organism-based; conditions: in vivo
Outline: (§2)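 Male SD rats given 30 mg/kg orally (n = 3 per time point), killed at 1 and 3 h. Heparinized blood collected for plasma; brain rinsed in saline, weighed, homogenized in five volumes (w/v) saline. Plasma and brain levels by LC/MS/MS. Kp,uu,brain is the ratio of unbound brain to unbound plasma concentration.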

[6] = Unbound brain to plasma concentration ratio in Sprague-Dawley rat at 30 mg/kg, po measured at 1 hr by LC/MS/MS analysis; assay type: ADME, organism-based; conditions: brain and plasma, read-out: K(p,uu,brain); outline: as §2
Rattus norvegicus [7] = assay: Antidepressant-like activity in Wistar rat assessed as immobility time at 30 mg/kg, po administered at 1, 5, 23.5 hrs prior to testing measured for 5 mins by forced swimming test (reference value: 211.3 to 232.2 secs); assay type: functional
Rattus norvegicus [8] = assay: Antidepressant-like activity in Wistar rat assessed as decrease in immobility time at 30 mg/kg, po administered at 1, 5, 23.5 hrs prior to testing measured for 5 mins by forced swimming test relative to vehicle-treated control; assay type: functional; parameters: scale not given: the % may be the effect or the level left
Rattus norvegicus [9] = assay: Antidepressant-like activity in Wistar rat assessed as decrease in immobility time at 100 mg/kg, po administered at 1, 5, 23.5 hrs prior to testing measured for 5 mins by forced swimming test relative to vehicle-treated control; assay type: functional; parameters: scale not given: the % may be the effect or the level left

- IC50 (Glucocorticoid receptor): 30 nM
- Ki (Estrogen receptor): > 2300 nM
- Ki (Androgen receptor): > 2300 nM
- AUC(0-t) [1]: 410 ng·h/mL
- half-life [2]: 3.2 h
- AUC(0-inf) [3]: 460 ng·h/mL
- AUC(0-inf) [4]: 2720 ng·h/mL
- Vd [5]: 6.13 L/kg
- Cp(f) (Plasma): 14.1 nM
- Kp uu at 1 h [6]: 1.8
SMILES: Cc1noc(C)c1-c1cc2c(c3c1CCC3)NC(C)(C)C(=O)C2(C)C
- Time (Rattus norvegicus [7]): 170.7 s
- Activity (Rattus norvegicus [8]): 75.9%
- Activity (Rattus norvegicus [9]): 80.7%
